An excerpt weighted towards active compounds, which were near 3.7% of everything screened.
KCNQ1 block: inhibitors of human KCNQ1 potassium channel; B-score at 10 µM; 310,000 tested, 1.3% active; P51787; CHO-K1 KCNQ1, FluxOR thallium flux fluorescence; stronger effect = higher value;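 active = compounds whose thallium flux B-score, printed positive for inhibition, exceeds three library SD while starting fluorescence stays within three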;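 note: channel opened by potassium depolarization with thallium stimulus after 20 min compound exposure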
KCNK9 inh: blocks the human KCNK9 two-pore domain potassium channel; HEK293 KCNK9, FluxOR thallium flux fluorescence; stronger effect = lower value; B-score at 10 µM; 310,000 tested, 1.2% active; AID 488922;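 active = ratio B-score over 3 SD below the library mean, with starting fluorescence within 5 SD of its mean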;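 note: negative B-score means less thallium flux so channel inhibition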
hERG protect: hERG (human) protection from proarrhythmic block. AID 1511. CHO-hERG, FluxOR thallium flux, dofetilide IC70 present. Q12809. 310,000 tested, 0.51% active. activation (rescue from dofetilide block), less the hit threshold, % at 10 µM;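 active = activation above the mean of controls blocked by dofetilide plus 5 SD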;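 note: thallium influx through hERG after potassium depolarization seen as dye fluorescence rise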
KCNK3 inh: human KCNK3 channel inhibition, primary screen; CHO-KCNK3 thallium flux, FluxOR fluorescence; stronger effect = lower value; B-score at 10 µM; 340,000 tested, 0.84% active; AID 602410;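 active = B-score under library mean minus 4 SD, starting fluorescence ratio at most library mean plus 5 SD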;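 note: more negative B-score means stronger inhibition of thallium flux through KCNK3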
Kir21 inh: inhibitors of mouse Kir2.1 inward-rectifier potassium channel | B-score at 10 µM | HEK293-Kir2.1, FluxOR thallium flux fluorescence; stronger effect = lower value | P35561 | 310,000 tested, 0.85% active;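 active = fluorescence ratio B-score at or below minus 3 SD of library scores, with starting-brightness B-score within 2 SD, cut at about -4.2 in these data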;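 note: channel flux triggered by added potassium and thallium sulfate stimulus; B-score of peak minus minimum fluorescence over baseline after thallium stimulus; more negative B-score means stronger Kir2.1 block with less thallium influx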
KCNQ1 pot: potentiates or activates the human KCNQ1 potassium channel. P51787. CHO-K1 KCNQ1, thallium flux FluxOR fluorescence; stronger effect = higher value. B-score at 10 µM. 310,000 tested, 0.35% active. AID 2648;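 active = fluorescence ratio B-score, a plate-corrected score, at least three library SD, with initial intensity B-score within 5 SD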
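assay system = CHO-K1 cells stably expressing KCNQ1 | medium = assay buffer, equal DMSO in all wells | timing = 37 °C overnight plating, 90-min dark dye load, 20-min compound pretreatment | measured by = kinetic FluxOR thallium fluorescence, 10-s 1-Hz baseline, 110-s post-stimulus read | measure = fluorescence change relative to baseline, converted to B score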
KCNQ1 block val: reconfirmed blocker of the human KCNQ1 potassium channel | shares compounds with KCNQ1 block | KCNQ1 cell line, FluxOR thallium flux fluorescence | inhibition, % at 10 µM | 1,600 tested, 93% active | AID 588353;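 active = primary screen active, with duplicate mean exceeding buffer control mean plus 3 SD of buffer wells, cut at about 28% in these data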;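 note: 0% = buffer control ratio and 100% = XE991 inhibitor control ratio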
CHO KCNQ1 ctr: counter-screen for KCNQ1 inhibitors: effect in parental CHO cells; shares compounds with KCNQ1 block; parental CHO-K1, FluxOR thallium flux fluorescence ratio; stronger effect = lower value; zero means no signal rise above baseline; fluorescence ratio (Tl flux) at 10 µM; 1,600 tested, 21% active; AID 588366;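 active = mean of duplicate thallium-flux fluorescence ratios in parental host cells more than 5 SD below the buffer control mean, cut at about 0.38 in these data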;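 note: ratio is peak minus minimum fluorescence divided by baseline fluorescence; actives read low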
KCNQ1 APC inh: confirmation of human KCNQ1 potassium channel inhibitors by electrophysiology. KCNQ1-CHO cells, automated patch clamp current. 490 tested, 20% active. shares compounds with KCNQ1 block. calls only at 10 µM. AID 624120;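 active = KCNQ1 current drop exceeding 3 SD of negative control wells, seen in both duplicate runs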;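 note: steady state current during a 2 s step from -80 to +40 mV; negative values mean current inhibition and positive values mean potentiation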
KCNQ2 inh: selectivity of KCNQ1 inhibitors: inhibition of rat KCNQ2 channel; shares compounds with KCNQ1 block; KCNQ2 cells, FluxOR thallium flux fluorescence; inhibition, % at 10 µM; 1,600 tested, 71% active;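 active = mean percent inhibition of the KCNQ2 thallium signal more than 5 SD above the buffer-only control wells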;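 note: KCNQ2 expressed in CHO cells; 0% = buffer control wells and 100% = XE-991 inhibitor control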
KCNQ1 KCNE1 spec: selectivity of KCNQ1 inhibitors: inhibition of human KCNQ1/KCNE1 channel. shares compounds with KCNQ1 block. KCNQ1/KCNE1 cells, FluxOR thallium flux fluorescence. inhibition, % at 10 µM. 1,600 tested, 77% active. AID 652147;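 active = mean percent inhibition of duplicate wells above the buffer-only control mean plus 3 SD of those controls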;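 note: 0% = buffer only wells and 100% = XE-991 inhibitor control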
Target sequence (P51787 whole entry, looked up): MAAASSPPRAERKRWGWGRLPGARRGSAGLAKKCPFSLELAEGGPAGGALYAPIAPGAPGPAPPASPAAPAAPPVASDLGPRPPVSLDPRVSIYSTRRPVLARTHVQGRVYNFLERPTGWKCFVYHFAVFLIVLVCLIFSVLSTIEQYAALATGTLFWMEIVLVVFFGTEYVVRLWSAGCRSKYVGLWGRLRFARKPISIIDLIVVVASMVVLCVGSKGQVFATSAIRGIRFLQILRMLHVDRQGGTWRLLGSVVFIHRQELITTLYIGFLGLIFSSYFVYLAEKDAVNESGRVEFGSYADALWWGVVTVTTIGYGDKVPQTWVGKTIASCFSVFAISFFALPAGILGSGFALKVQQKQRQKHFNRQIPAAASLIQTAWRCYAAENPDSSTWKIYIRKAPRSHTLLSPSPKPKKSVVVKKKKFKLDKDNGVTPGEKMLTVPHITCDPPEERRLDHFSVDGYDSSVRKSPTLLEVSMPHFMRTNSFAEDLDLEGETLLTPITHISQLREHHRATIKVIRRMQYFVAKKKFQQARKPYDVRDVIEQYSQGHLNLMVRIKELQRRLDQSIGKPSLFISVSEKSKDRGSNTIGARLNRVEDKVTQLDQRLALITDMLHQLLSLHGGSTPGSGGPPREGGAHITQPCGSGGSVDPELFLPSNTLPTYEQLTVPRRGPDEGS
* = called active by the depositor; i = inactive; x = no result shown; + = active, no number.

SMILES	KCNQ1 block	KCNK9 inh	hERG protect	KCNK3 inh	Kir21 inh	KCNQ1 pot	KCNQ1 block val	CHO KCNQ1 ctr	KCNQ2 inh	KCNQ1 KCNE1 spec	others
CCN(CC)c1nc(-c2ccccc2)ncc1S(=O)(=O)c1ccc(C)cc1	6*	i	-22	i	-1.4	i	84*	0.41	80%*	130%*
CCN(CC)CCCNc1nc2cc(OC)c(OC)cc2c2nc(-c3ccccc3)nn12	i	i	-7	i	-0.85	i	x	x	x	x
OCCNc1nc(Nc2ccccc2)nc(Nc2ccccc2)n1	i	i	-10	i	2.2	i	x	x	x	x
Cc1cc(S(=O)(=O)N2CCN(c3c(C)cccc3C)CC2)ccc1F	8*	i	-7	i	2	i	103*	0.39	81%*	136%*	KCNQ1 APC inh=i
Cn1c2c(c(=O)n(C)c1=O)C(C(F)(F)F)(C(F)(F)F)N=C(c1ccc(Cl)cc1)N2	7*	i	-17	i	-1.6	i	62*	0.53	i	i
Cc1cc(NC(=O)CCC(=O)N(CC(=O)NCC2CCCO2)c2cccc(F)c2)no1 (configuration not stated)	i	i	-4	i	-1	i	x	x	x	x
COc1ccc(NC(=O)c2cccs2)cc1NC(=O)c1ccco1	i	i	-5	i	-0.57	i	x	x	x	x
CC(C)(Cc1ccc(O)cc1)NC(=O)SCc1ccccc1	7*	i	-10	i	-1.1	i	50*	0.5	i	78%*
O=C(Nc1nc2c(s1)CCCC2)c1cccnc1	i	i	-12	i	-0.68	i	x	x	x	x
COC(=O)Cc1nc(Nc2ccccc2)sc1C	7*	i	-12	i	-0.68	i	47*	0.45	i	46%*
Cc1ccc(Sc2c(CO)c(-c3ccccc3)nn2C)cc1	i	i	-18	i	2	i	x	x	x	x
COCCCn1cc(C(=O)c2ccccc2OCC(=O)Nc2cccc(F)c2)cc(C#N)c1=O	i	i	-8	i	-0.14	i	x	x	x	x
Nc1ccc(-c2c3ccc(=O)cc-3oc3cc(O)ccc23)cc1C(=O)O	24*	i	-52	i	-17	i	+	0.0075*	i	i
COc1cccc(OCc2cc(C(=O)NCCc3cccc(C)n3)no2)c1	i	i	-6	i	0.22	i	x	x	x	x
Cn1nccc1C(=O)NC1CCCc2c1cnn2-c1ccc(C(C)(C)C)cc1 (configuration not stated)	9*	i	-14	i	1.1	i	94*	0.52	93%*	43%*	KCNQ1 APC inh=i
O=C(c1ccc(Cl)cc1)C1C2C(=O)N(c3ccccc3)C(=O)C2C2CCCN21 (configuration not stated)	i	i	-16	i	-2.1	i	x	x	x	x
O=c1sc2ccccc2n1COc1ccccc1	x	x	x	i	x	x	x	x	x	x
CC1(C)Cc2c(cnn2-c2ccc(F)cc2)C(NC(=O)c2ccoc2)C1 (configuration not stated)	7*	i	-13	i	0.94	i	72*	0.42	i	93%*
CN(C)c1ccc(N=Nc2ccccc2C(=O)OCC(=O)N(C)c2ccccc2)cc1	8*	i	-7	i	1.1	i	99*	0.42	93%*	121%*	KCNQ1 APC inh=i
CCOc1ccc(C(=O)Nc2cccc(C(=O)O)c2)cc1Cl	i	i	-7	i	-0.04	i	x	x	x	x
O=C(Nc1cccc(C(F)(F)F)c1)c1cccc(NS(=O)(=O)c2ccc(O)c(C(=O)O)c2)c1	i	i	-1	i	2.9	i	x	x	x	x
CC(C)(C)c1csc(NC(=O)Cc2ccc(S(=O)(=O)N3CCOCC3)s2)n1	9*	i	-7	i	-1.4	i	72*	0.47	i	96%*
COc1ccc(NC(=O)CNC(=O)C23CC4CC(CC(C4)C2)C3)c(OC)c1	i	i	-15	i	-2	i	x	x	x	x
Cc1ccc(Cl)c2c(N=Nc3ccccc3)c(O)[nH]c12	6*	i	-5	i	-1	i	148*	0.29*	i	i
CCNc1nc(SCCOc2ccc(Br)cc2)nc(N(C)C)n1	i	i	-3	i	-0.1	i	x	x	x	x
SMILES	KCNQ1 block	KCNK9 inh	hERG protect	KCNK3 inh	Kir21 inh	KCNQ1 pot	KCNQ1 block val	CHO KCNQ1 ctr	KCNQ2 inh	KCNQ1 KCNE1 spec	others
C/C(=N\Nc1ccc(Cl)c(C(=O)O)c1)c1ccccn1	i	i	-10	i	-0.01	i	x	x	x	x
Cc1cccc2c1Sc1ccc(Cl)cc1CC2N1CCNCC1 (configuration not stated)	9*	i	-21	-12*	-4.2	i	123*	0.3*	116%*	166%*
Cc1ccc(CN=C(Nc2ccccc2)NC2CCCCC2)cc1	9*	i	-4	i	-6.5*	i	68*	0.53	i	41%*
CCN(CC)CCCNC(=O)c1cc2c(Cl)nc3ccccc3c2s1	i	i	-12	i	-0.89	i	x	x	x	x
CN(C1CCCCC1)S(=O)(=O)c1ccc(NC(=O)c2ccc(Br)o2)cc1	7*	-8*	-9	i	-0.15	i	132*	0.42	115%*	193%*	KCNQ1 APC inh=i
COc1ccc(NC(=O)NNC(=O)c2ccc3ccccc3c2)cc1OC	i	i	-11	i	-0.96	i	x	x	x	x
O=C(Nc1ccc(C(F)(F)F)cc1)C1(c2ccccc2)CC1	i	i	-10	i	0.18	i	x	x	x	x
CCN(CC(=O)Nc1c(F)cccc1F)C(=O)c1ccc(COc2ccccc2)cc1	i	i	-17	i	0.96	i	x	x	x	x
Cc1ccc(-c2nnc(N3CCC(C)CC3)c3ccccc23)cc1C	12*	i	-34	i	0.95	i	164*	0.31*	114%*	+

High-throughput results as filed in PubChem BioAssay.
